# This is a sample that favours compounds with a hit; in the whole collection about 3% have one here.
# HSF1 activator: increases HSF-1 driven luciferase reporter signal | AID 504408 | activation, % at 9 µM | hit rate 1.7% among 300,000 | NIH3T3-HGL HSF-1 luciferase reporter, MG132, 8 h; 100% = twice DMSO control signal;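 active means mean replicate activation of at least 50% with a set share of replicates each reaching 50%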;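 further: 0% = median of the neutral control wells and 100% = twice that signal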
# T cruzi repl: T. cruzi replication inhibition | inhibition, % (no concentration beside the values) | AID 1885 | T. cruzi beta-gal in NIH3T3, luminescence, 90 h | hit rate 1.4% among 300,000;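 active means mean inhibition across valid replicates above about 55%, limit read from the data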;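 further: signal also drops with host cell toxicity which is not excluded here; 0% = plate median of DMSO wells and 100% = zero luminescence signal; higher percent means less beta-gal luminescence so fewer parasites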
#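 Incubation – ≥90 h infection period, 3 h prior cell attachment · System – NIH/3T3 fibroblasts plus reporter T. cruzi · Doses – compound pinned at 50 nL/well, DMSO · Read-out basis – percent inhibition of parasite-derived β-gal signal · Signal – luminescent β-galactosidase signal after 60 min lysis · Also added – 5000 T. cruzi trypomastigotes/well · Medium – Low-serum DMEM with 2% FBS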
# CaV13 ICDI inh: Primary screen for inhibitors of IQ motif and Ca2+-dependent inactivation inhibitor domain binding in CACNA1D, Förster resonance energy transfer in living cells, …; HEK cells, CFP/YFP FRET ICDI-IQ, plate reader, 10 min; percent FRET-ratio fall versus neutral wells; inhibition, % at 12.3 µM; hit rate 0.098% among 340,000; AID 743397;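 active means mean replicate inhibition of at least 30% and at least 1% of replicates passing that level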;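 further: 0% = median of the neutral control wells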
# PvdQ inh: P. aeruginosa PvdQ acylase inhibition; purified PvdQ acylase, fluorescence plate reader; inhibition, % at 10 µM; hit rate 0.063% among 340,000; in the data active means inhibition above about 30%, passing the limit was not always enough;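 further: 0% = vehicle neutral wells and 100% = reference inhibitor wells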
# PfHsp90 set2: inhibits growth of yeast expressing Plasmodium falciparum Hsp90; S. cerevisiae expressing PfHsp90, BacTiter-Glo ATP, 48 h; yeast lacking PDR1 and PDR3 efflux regulators; inhibition, % at 9.4 µM; hit rate 0.32% among 310,000; AID 504621;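 active means every replicate shows inhibition above about 80%, whatever the replicate mean, limit read from the data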;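 further: 0% = DMSO neutral controls and 100% = 20 µM radicicol positive controls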
# Glyco luc inh: blocks N-linked glycosylation in D54 reporter cells. D54 ERlucT glycosylation luciferase reporter, 24 h; percent of 100 nM tunicamycin response. reporter increase, % at 12.5 µM. hit rate 0.23% among 360,000;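 active means mean luciferase reporter signal, scaled so untreated is 0 and the glycosylation-blocking control 100, at or above a set limit in every replicate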;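 further: luciferase carries N-glycosylation sites so blocking glycosylation raises the light; 0% = median of neutral control wells and 100% = median of 100 nM tunicamycin wells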
# Active calls of the source: *; ? = inconclusive; nt = no result given.
SMILES,HSF1 activator,T cruzi repl,CaV13 ICDI inh,PvdQ inh,PfHsp90 set2,Glyco luc inh
Cc1ccc(NC(=O)COc2ccccc2C(=O)Nc2ccccc2)cc1Cl,12,25,-4,11,-4,1
CCC(C)C(CO)NCCCn1cnc2c(OC)ncnc21 (stereo not given),nt,nt,-5,nt,nt,0
CC1=C(C(=O)N2CCOCC2)CC(CC(=O)NC2CCCCC2)C(=O)N1Cc1ccc(C(C)(C)C)cc1 (stereo not given),nt,nt,-10,nt,nt,8
CCOC(=O)c1ccc(S(=O)(=O)n2c(=O)oc3ccccc32)cc1,nt,nt,-5,-3,5,-1
CC(=O)c1ccc(OCc2cc(C(=O)N(C)C3CCOC3)no2)cc1 (stereo not given),-7,-16,-10,6,-18,-4
Cn1c(=O)n(C)c2cc(NC(=O)c3ccccc3)ccc21,nt,nt,-6,nt,nt,10
COc1cc([N+](=O)[O-])c2nc(C(=O)O)ccc2c1,nt,nt,-5,-4,-7,-1
O=C(Nc1ccc(N2CCN(C(=O)c3ccco3)CC2)c(Cl)c1)c1cc2ccccc2o1,-73,55*,nt,-5,-17,-16
CC(C)N=c1scc(-c2cccs2)n1/N=C/c1ccc(O)c(O)c1O,nt,nt,-6,-3,106*,8
Clc1ccc(OCCOCCN2CCc3ccccc3C2)c(Cl)c1,-12,59*,-6,-19,12,0
CCN(CCCCCN(C)C)Cc1cc2ccccc2o1,3,55*,-3,-6,-5,-5
CC(C)c1cccc(-c2ccc3c(c2)S(=O)(=O)c2cccc(C(=O)NCc4ccccc4Cl)c2C3=O)c1,nt,nt,nt,4,-2,197*
Nc1ccn(C2C=CC(CO)O2)c(=O)n1 (stereo not given),nt,nt,-13,nt,nt,nt
CCc1nc2c(OCCC3CCCCC3)cccn2c1N(C)C(=O)c1ccc(C)cc1,nt,nt,-3,nt,nt,0
O=C(/C=C/c1ccc(Cl)cc1)Nc1nccs1,63*,-15,10,-5,-10,-12
COc1ccc(-c2c(C)nn3c(NC4CCCC4)cc(C)nc23)cc1OC,62*,18,-19,-7,-23,2
c1ccc(Nc2nc(-c3ccncc3)cs2)cc1,32,65*,nt,10,-9,-6
CN1CCN(c2ccc(S(=O)(=O)N3CCCCC3)cc2NC(=O)CCc2ccccc2)CC1,nt,nt,-6,-9,-10,-1
O=C(Nc1ccc(Cl)cc1)OCc1cn(-c2ccc(Cl)cc2)nn1,12,31,-3,-1,17,2
COc1ccc(C(C)(C)C)cc1NC(=O)CCn1[nH]c(=O)ccc1=O,nt,nt,-6,-8,-1,0
CS(=O)(=O)c1ccc(OCCCN2CCC(C(O)(c3ccccc3)c3ccccc3)CC2)cc1,nt,nt,-9,nt,nt,nt
O=[N+]([O-])c1ccc(Cl)cc1Sc1cccc2cccnc12,-20,10,nt,4,22,0
CCc1cccc2c1Sc1ccccc1CC2N1CCNCC1 (stereo not given),-6,64*,-20,5,6,-5
Cc1ccnc(NC(=O)CNC(=O)c2ccc(C)s2)c1,-10,-12,-7,11,-3,-4
O=c1[nH][nH]c2c1[C@H](c1ccc(F)cc1)O[C@H](CCC(F)(F)F)C2,nt,nt,-6,nt,nt,nt
SMILES,HSF1 activator,T cruzi repl,CaV13 ICDI inh,PvdQ inh,PfHsp90 set2,Glyco luc inh
CC(CC(=O)NCCc1ccc(Cl)cc1)S(=O)(=O)c1ccc2c(c1)NC(=O)CO2 (stereo not given),-5,4,-7,-12,-9,1
CCOc1cc(/C=C2\CCC/C(=C\c3cc(Cl)c(O)c(OCC)c3)C2=O)cc(Cl)c1O,316*,22,-3,-2,nt,12
CC(=O)N1CCC2(CC1)NC(=O)N(c1ccccc1)N2,59*,-11,-2,-6,9,3
Cc1ccccc1Cn1c(C)c(C(=O)N(C)Cc2ccc(F)cc2)sc1=O,nt,nt,?,nt,nt,-1
COc1ccc(C2NC(=O)CCC2[N+](=O)[O-])c(OC)c1 (stereo not given),56*,-13,-2,-15,22,1
COc1cc(CC(=O)N2c3ccccc3N=C(c3ccccc3)C2C(=O)NCc2ccccc2)cc(OC)c1 (stereo not given),nt,nt,-10,nt,nt,nt
COc1cccc(C2=Nn3c(nnc3-c3ccccc3O)SC2)c1,11,13,nt,8,-22,-1
CCCN(CC1CC1)c1nc(N)c(C#N)c(CC#N)c1C#N,72*,7,-5,-5,-14,3
O=C(Nc1ccc(Cl)c([N+](=O)[O-])c1)c1ccc(NCCCN2CCOCC2)c([N+](=O)[O-])c1,-14,55*,-4,-9,-9,-5
Cn1nc(-c2ccc(Cl)cc2)c2cc(C(=O)N3CCN(c4ccccn4)CC3)sc21,15,30,nt,-11,-7,-7
CN(C)CCCN(C(=O)c1cc2ccccc2oc1=O)c1nc2ccc(F)cc2s1,-27,44,-2,2,-19,-4
CS(=O)(=O)N1N=C(c2ccc(Br)cc2)CC1c1ccc2c(c1)OCO2 (stereo not given),77*,3,nt,-11,4,-4
COc1ccc(/C=C/C(=O)NC(=S)NNC(=O)c2cccnc2)cc1,-1,-13,-5,3,38,4
CC(=O)N1Cc2cc(C(=O)NCC(F)(F)F)nc(-c3cccc(-c4cccnc4)c3)c2[C@@H]1CCO,nt,nt,-5,nt,nt,nt
CCCc1cc(=O)oc2cc(OCc3ccc(C(=O)O)cc3)ccc12,-23,29,-2,-7,109*,5
C[C@H](O)C#Cc1ccc2c(c1)O[C@@H](CN(C)Cc1ccc(-c3ccccc3)cc1)[C@H](C)CN([C@@H](C)CO)S2(=O)=O,nt,nt,-10,nt,nt,-9
C=CCn1c(SCC#N)nc2ccccc2c1=O,53*,-1,-5,-10,7,-1
COC(=O)C1=C(C)N(C)C(=NCc2ccc(OC)cc2)NC1c1ccc(C(F)(F)F)cc1 (stereo not given),nt,nt,-11,nt,nt,nt
Brc1ccc(-c2ccc(/C=N/Nc3nncc(-c4ccccc4)n3)o2)cc1,-10,-5,-3,9,-20,0
O=C(N[C@H](Cc1ccccc1)C(=O)N1CCN(c2ccc(Cl)cn2)CC1)[C@H]1O[C@@H](n2ccc(=O)[nH]c2=O)[C@H](O)[C@@H]1O,nt,nt,-3,nt,nt,nt
N#C/C(=N\Nc1ccccc1[N+](=O)[O-])C(=N)N1CCCCC1,64*,15,-3,-2,16,-8
O=C(Nc1nccs1)c1ccc(CSc2ccccc2)o1,63*,-9,nt,13,-10,-2
